Measurements reported in ChEMBL document CHEMBL1125192, “Analogues of the 5-HT1A serotonin antagonist 1-(2-methoxyphenyl)-4-[4-(2-phthalimido)butyl]piperazine with reduced alpha 1-adrenergic affinity” (J Med Chem, 1991).

target: Serotonin 2 (5-HT2) receptor (Rattus norvegicus, UniProt P30994+P08909+P14842); assay: Binding affinity towards 5-hydroxytryptamine 2 receptor using [3H]DOB as; assay type: protein assay
Summary of the method: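 [3H]DOB at 0.4 nM on 15 mg homogenized rat frontal cortex; nonspecific binding set with 1 μM cinanserin.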

Ki [nM]	SMILES
34	COc1ccccc1N1CCN(CCCCNC(=O)C23C[C@H]4C[C@@H](C2)C[C@@H](C3)C4)CC1

target: T1, Adrenergic receptor alpha-1 (Rattus norvegicus, UniProt P15823+P23944+P43140); assay: Binding affinity towards alpha-1 adrenergic receptor of rat frontal cortex using [3H]- WB- 4101 as a radioligand; assay type: tissue-based
T1 sequence (P15823 whole entry): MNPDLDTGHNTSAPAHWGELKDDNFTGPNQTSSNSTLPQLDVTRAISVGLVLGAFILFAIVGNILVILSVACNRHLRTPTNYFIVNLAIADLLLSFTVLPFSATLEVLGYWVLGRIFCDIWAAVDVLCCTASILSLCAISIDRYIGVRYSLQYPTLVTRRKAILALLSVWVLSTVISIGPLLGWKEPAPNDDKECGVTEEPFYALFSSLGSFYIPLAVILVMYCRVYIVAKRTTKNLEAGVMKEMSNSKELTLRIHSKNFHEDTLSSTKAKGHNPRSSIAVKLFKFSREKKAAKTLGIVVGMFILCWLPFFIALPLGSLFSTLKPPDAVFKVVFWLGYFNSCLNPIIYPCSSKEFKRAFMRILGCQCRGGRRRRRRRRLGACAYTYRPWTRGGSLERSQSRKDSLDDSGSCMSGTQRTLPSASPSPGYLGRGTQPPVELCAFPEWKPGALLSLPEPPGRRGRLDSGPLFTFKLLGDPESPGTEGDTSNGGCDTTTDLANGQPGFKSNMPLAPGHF
T1 sequence (P23944 whole entry): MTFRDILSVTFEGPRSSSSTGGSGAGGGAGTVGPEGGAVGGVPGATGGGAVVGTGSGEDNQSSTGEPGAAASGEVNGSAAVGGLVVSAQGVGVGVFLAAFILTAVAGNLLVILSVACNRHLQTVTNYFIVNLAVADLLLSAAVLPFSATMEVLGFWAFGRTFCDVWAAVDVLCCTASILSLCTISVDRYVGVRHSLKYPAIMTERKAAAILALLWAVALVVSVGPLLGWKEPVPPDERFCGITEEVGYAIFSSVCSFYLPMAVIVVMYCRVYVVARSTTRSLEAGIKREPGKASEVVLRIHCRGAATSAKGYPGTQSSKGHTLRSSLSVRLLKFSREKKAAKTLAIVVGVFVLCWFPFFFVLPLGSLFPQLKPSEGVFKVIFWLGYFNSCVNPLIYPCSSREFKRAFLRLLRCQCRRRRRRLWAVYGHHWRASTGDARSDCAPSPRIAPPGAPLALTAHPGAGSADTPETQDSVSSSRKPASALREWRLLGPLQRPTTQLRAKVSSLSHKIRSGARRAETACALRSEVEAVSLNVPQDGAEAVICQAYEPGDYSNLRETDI
T1 sequence (P43140 whole entry): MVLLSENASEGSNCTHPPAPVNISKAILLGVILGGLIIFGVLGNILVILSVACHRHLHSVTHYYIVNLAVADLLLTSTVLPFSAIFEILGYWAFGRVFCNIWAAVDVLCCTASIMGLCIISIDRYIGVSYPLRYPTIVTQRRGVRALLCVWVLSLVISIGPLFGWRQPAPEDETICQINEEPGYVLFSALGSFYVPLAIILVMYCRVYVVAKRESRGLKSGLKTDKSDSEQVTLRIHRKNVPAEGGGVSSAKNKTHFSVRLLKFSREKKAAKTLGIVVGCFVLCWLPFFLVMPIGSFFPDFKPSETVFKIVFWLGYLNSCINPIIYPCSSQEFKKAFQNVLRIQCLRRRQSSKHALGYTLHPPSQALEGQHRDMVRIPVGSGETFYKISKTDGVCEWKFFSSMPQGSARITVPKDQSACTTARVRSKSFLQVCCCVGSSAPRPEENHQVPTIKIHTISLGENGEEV

SMILES	Ki [nM]
O=C1c2ccccc2C(=O)N1CCCCN1CCN(c2cccc3ccccc23)CC1	22
CC(=O)Nc1ccc(N2CCN(CCCCN3C(=O)c4ccccc4C3=O)CC2)cc1	10000
CCCCC(=O)NCCCCN1CCN(c2ccccc2OC)CC1	84
COc1ccccc1N1CCN(CCCCNC(=O)c2ccc(N)cc2)CC1	23
O=C1c2ccccc2C(=O)N1CCCCN1CCN(c2ccc([N+](=O)[O-])cc2)CC1	378
COc1ccc(OC)c(N2CCN(CCCCN3C(=O)c4ccccc4C3=O)CC2)c1	15
COc1ccccc1N1CCN(CCCCNC(=O)c2ccc(O)cc2)CC1	17
COc1ccccc1N1CCN(CCCCNC(=O)CCCc2ccccc2)CC1	84
COc1ccccc1N1CCN(CCCCNC(=O)c2ccc([N+](=O)[O-])cc2)CC1	14
O=C1c2ccccc2C(=O)N1CCCCN1CCN(c2ccccc2[N+](=O)[O-])CC1	25

Continued, values first:

Ki [nM]	SMILES
74	COc1ccccc1N1CCN(CCCCNC(=O)C(C)(C)C)CC1
109	O=C(NCCCCN1CCN(c2cccc3ccccc23)CC1)C12C[C@H]3C[C@@H](C1)C[C@@H](C2)C3
21	COc1ccccc1N1CCN(CCCCNC(=O)c2ccc(Cl)c(Cl)c2)CC1
15	COc1ccccc1N1CCN(CCCCNC(=O)c2ccc(I)cc2)CC1
23	COc1ccccc1N1CCN(CCCCNC(=O)c2ccc(Cl)cc2)CC1
64	COc1ccccc1N1CCN(CCCCNC(=O)C23C[C@H]4C[C@@H](C2)C[C@@H](C3)C4)CC1

target: Adrenergic receptor beta (Rattus norvegicus, UniProt P18090+P10608+P26255); assay: Binding affinity towards beta adrenergic receptor using [3H]DHA as radioligand; assay type: protein assay
Summary of the method: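 Homogenized rat frontal cortex (5 mg) labelled with 1 nM [3H]DHA; 1 μM propranolol for nonspecific binding.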

Ki [nM]	SMILES
1020	COc1ccccc1N1CCN(CCCCNC(=O)C23C[C@H]4C[C@@H](C2)C[C@@H](C3)C4)CC1

target: T2, 5-hydroxytryptamine receptor 2C (Rattus norvegicus, UniProt P08909); assay: Binding affinity towards 5-hydroxytryptamine 1C receptor using [3H]mesulergine as radioligand
T2 sequence (P08909 whole entry): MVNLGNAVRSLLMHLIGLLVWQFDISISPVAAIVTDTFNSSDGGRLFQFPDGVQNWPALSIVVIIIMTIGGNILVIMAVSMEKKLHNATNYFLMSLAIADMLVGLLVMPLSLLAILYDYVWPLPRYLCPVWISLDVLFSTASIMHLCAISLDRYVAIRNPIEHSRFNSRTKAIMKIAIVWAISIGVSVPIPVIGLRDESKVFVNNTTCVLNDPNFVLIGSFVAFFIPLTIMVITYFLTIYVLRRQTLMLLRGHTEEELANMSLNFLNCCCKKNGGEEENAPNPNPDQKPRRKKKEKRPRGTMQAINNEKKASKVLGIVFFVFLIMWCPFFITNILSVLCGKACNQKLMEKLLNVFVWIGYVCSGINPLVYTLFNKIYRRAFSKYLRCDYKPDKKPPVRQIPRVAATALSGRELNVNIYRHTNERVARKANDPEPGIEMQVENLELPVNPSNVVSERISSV
Summary of the method: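 Homogenized rat frontal cortex (10 mg) with 1.0 nM [3H]mesulergine plus 10 nM spiperone; 10 μM 5-HT defined nonspecific binding.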

Ki [nM]	SMILES
225	COc1ccccc1N1CCN(CCCCNC(=O)C23C[C@H]4C[C@@H](C2)C[C@@H](C3)C4)CC1

target: D(1A) dopamine receptor (Rattus norvegicus, UniProt P18901); assay: Binding affinity towards Dopamine receptor D1 using [3H]SCH-23390 as radioligand
Sequence (P18901 whole entry): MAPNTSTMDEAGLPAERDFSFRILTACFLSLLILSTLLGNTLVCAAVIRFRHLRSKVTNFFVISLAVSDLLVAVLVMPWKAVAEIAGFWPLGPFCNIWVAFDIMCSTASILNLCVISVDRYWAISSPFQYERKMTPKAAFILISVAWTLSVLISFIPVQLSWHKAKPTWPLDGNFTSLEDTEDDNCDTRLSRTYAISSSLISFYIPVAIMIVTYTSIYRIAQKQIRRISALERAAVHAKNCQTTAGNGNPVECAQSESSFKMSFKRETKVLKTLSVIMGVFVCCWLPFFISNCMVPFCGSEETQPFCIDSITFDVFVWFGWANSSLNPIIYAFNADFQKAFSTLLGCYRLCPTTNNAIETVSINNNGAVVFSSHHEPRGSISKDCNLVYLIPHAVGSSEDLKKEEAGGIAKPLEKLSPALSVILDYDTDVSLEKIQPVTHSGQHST
Summary of the method: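 Homogenized rat striatum (2 mg), 1 nM [3H]SCH-23390 with 20 nM ketanserin added; 1 μM SCH-23390 defined nonspecific binding.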

Ki [nM]	SMILES
> 1000	COc1ccccc1N1CCN(CCCCNC(=O)C23C[C@H]4C[C@@H](C2)C[C@@H](C3)C4)CC1

target: D(2) dopamine receptor (Bos taurus, UniProt P20288); assay: Binding affinity towards D2-dopaminergic receptor using [3H]NMSP as radioligand
Sequence (P20288 whole entry): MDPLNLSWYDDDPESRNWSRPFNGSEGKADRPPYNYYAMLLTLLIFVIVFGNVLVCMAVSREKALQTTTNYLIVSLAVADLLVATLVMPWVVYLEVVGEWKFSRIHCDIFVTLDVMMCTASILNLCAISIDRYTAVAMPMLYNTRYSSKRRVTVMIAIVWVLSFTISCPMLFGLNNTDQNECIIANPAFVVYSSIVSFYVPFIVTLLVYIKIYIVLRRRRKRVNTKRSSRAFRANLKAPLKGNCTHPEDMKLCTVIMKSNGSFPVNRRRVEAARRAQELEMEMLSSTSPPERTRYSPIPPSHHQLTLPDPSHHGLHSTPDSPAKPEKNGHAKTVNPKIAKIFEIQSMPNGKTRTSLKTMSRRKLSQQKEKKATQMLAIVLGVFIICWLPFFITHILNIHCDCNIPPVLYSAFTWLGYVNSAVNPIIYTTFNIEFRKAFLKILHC
Summary of the method: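 Calf caudate (2 mg) with 1 nM [3H]NMSP in 140 mM NaCl; nonspecific binding defined by 10 μM sulpiride.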

Ki [nM]	SMILES
2.7	COc1ccccc1N1CCN(CCCCNC(=O)C23C[C@H]4C[C@@H](C2)C[C@@H](C3)C4)CC1

target: Serotonin 1a (5-HT1a) receptor/Adrenergic receptor alpha-1 (Rattus norvegicus) (UniProt P15823+P23944+P43140+P19327); assay: Ratio of Ki value for alpha-1 receptor to that of 5-HT1A receptor; assay type: protein assay
Summary of the method: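 Ratio of two radioligand binding Ki values. 5-HT1A binding used 0.1 nM [3H]-8-OH-DPAT with rat hippocampal homogenate (6 mg), and 10 μM 8-OH-DPAT defined nonspecific binding. α1-adrenergic binding used 1.0 nM [3H]WB4101 plus 100 nM 8-OH-DPAT with rat frontal cortex (10 mg), and 1 μM prazosin defined nonspecific binding.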

SMILES	Selectivity
O=C1c2ccccc2C(=O)N1CCCCN1CCN(c2cccc3ccccc23)CC1	22
CCCCC(=O)NCCCCN1CCN(c2ccccc2OC)CC1	11
COc1ccccc1N1CCN(CCCCNC(=O)c2ccc(N)cc2)CC1	4
O=C1c2ccccc2C(=O)N1CCCCN1CCN(c2ccc([N+](=O)[O-])cc2)CC1	0.4
COc1ccc(OC)c(N2CCN(CCCCN3C(=O)c4ccccc4C3=O)CC2)c1	0.7
COc1ccccc1N1CCN(CCCCNC(=O)c2ccc(O)cc2)CC1	3
COc1ccccc1N1CCN(CCCCNC(=O)CCCc2ccccc2)CC1	7
COc1ccccc1N1CCN(CCCCNC(=O)c2ccc([N+](=O)[O-])cc2)CC1	3
O=C1c2ccccc2C(=O)N1CCCCN1CCN(c2ccccc2[N+](=O)[O-])CC1	6

Results, then the molecule that gave them:

Selectivity	SMILES
74	COc1ccccc1N1CCN(CCCCNC(=O)C(C)(C)C)CC1
156	O=C(NCCCCN1CCN(c2cccc3ccccc23)CC1)C12C[C@H]3C[C@@H](C1)C[C@@H](C2)C3
11	COc1ccccc1N1CCN(CCCCNC(=O)c2ccc(Cl)c(Cl)c2)CC1
4	COc1ccccc1N1CCN(CCCCNC(=O)c2ccc(I)cc2)CC1
6	COc1ccccc1N1CCN(CCCCNC(=O)c2ccc(Cl)cc2)CC1

target: 5-hydroxytryptamine receptor 1B (Rattus norvegicus, UniProt P28564); assay: Binding affinity towards 5-hydroxytryptamine 1B receptor using [3H]5-HT as radioligand
Sequence (P28564 whole entry): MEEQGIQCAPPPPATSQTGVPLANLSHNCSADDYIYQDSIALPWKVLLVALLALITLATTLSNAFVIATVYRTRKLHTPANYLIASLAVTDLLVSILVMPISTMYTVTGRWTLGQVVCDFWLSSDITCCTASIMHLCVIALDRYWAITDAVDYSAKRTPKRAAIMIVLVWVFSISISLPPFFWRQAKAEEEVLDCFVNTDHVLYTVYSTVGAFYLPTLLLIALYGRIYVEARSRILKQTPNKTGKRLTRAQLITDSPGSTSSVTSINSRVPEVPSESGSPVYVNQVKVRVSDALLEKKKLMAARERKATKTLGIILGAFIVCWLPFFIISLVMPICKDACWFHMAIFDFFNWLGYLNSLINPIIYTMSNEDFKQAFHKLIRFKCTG

Ki [nM]	SMILES
890	COc1ccccc1N1CCN(CCCCNC(=O)C23C[C@H]4C[C@@H](C2)C[C@@H](C3)C4)CC1

target: T3, 5-hydroxytryptamine receptor 1A (Rattus norvegicus, UniProt P19327); assay: Binding affinity towards 5-hydroxytryptamine 1A receptor of rat hippocampus using [3H]-8-hydroxy-2-(di-n-propylamine) tetralin (8-OH-DPAT) as a radioligand; assay type: tissue-based
T3 sequence (P19327 whole entry): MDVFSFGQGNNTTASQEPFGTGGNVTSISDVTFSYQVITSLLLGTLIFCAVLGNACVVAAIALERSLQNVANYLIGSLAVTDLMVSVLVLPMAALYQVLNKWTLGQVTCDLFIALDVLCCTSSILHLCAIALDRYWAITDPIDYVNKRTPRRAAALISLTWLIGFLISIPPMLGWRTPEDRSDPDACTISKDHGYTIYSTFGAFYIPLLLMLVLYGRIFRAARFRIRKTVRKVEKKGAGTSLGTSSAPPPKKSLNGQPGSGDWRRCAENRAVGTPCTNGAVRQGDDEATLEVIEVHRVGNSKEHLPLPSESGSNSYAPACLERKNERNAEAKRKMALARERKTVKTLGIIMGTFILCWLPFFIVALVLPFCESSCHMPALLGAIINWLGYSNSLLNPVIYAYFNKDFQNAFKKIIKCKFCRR

SMILES	Ki [nM]
CC(=O)Nc1ccc(N2CCN(CCCCN3C(=O)c4ccccc4C3=O)CC2)cc1	213
CCCCC(=O)NCCCCN1CCN(c2ccccc2OC)CC1	7.5
COc1ccccc1N1CCN(CCCCNC(=O)c2ccc(N)cc2)CC1	6.3
O=C1c2ccccc2C(=O)N1CCCCN1CCN(c2ccc([N+](=O)[O-])cc2)CC1	1000
COc1ccc(OC)c(N2CCN(CCCCN3C(=O)c4ccccc4C3=O)CC2)c1	22
COc1ccccc1N1CCN(CCCCNC(=O)c2ccc(O)cc2)CC1	5.4
COc1ccccc1N1CCN(CCCCNC(=O)c2ccc([N+](=O)[O-])cc2)CC1	4.4
O=C1c2ccccc2C(=O)N1CCCCN1CCN(c2ccccc2[N+](=O)[O-])CC1	4

Continued, values first:

Ki [nM]	SMILES
1	COc1ccccc1N1CCN(CCCCNC(=O)C(C)(C)C)CC1
0.7	O=C(NCCCCN1CCN(c2cccc3ccccc23)CC1)C12C[C@H]3C[C@@H](C1)C[C@@H](C2)C3
2	COc1ccccc1N1CCN(CCCCNC(=O)c2ccc(Cl)c(Cl)c2)CC1
4	COc1ccccc1N1CCN(CCCCNC(=O)c2ccc(I)cc2)CC1
3.6	COc1ccccc1N1CCN(CCCCNC(=O)c2ccc(Cl)cc2)CC1
0.4	COc1ccccc1N1CCN(CCCCNC(=O)C23C[C@H]4C[C@@H](C2)C[C@@H](C3)C4)CC1
